Source: ChEMBL document CHEMBL1649562, “Emergence of high levels of extended-spectrum-beta-lactamase-producing gram-negative bacilli in the Asia-Pacific region: data from the Study for Monitoring Antimicrobial Resistance Trends (SMART) program, 2007” (2009)
Calls of active or inactive are those of the source.

How the values were obtained:
Klebsiella pneumoniae [1] = experiment: Antimicrobial activity against extended spectrum beta-lactamase-deficient Klebsiella pneumoniae assessed as percent susceptible isolates by CLSI method; type: functional
Pseudomonas aeruginosa [2] = experiment: Antimicrobial activity against Pseudomonas aeruginosa assessed as percent susceptible isolates by CLSI method; type: functional
Citrobacter freundii [3] = experiment: Antimicrobial activity against Citrobacter freundii assessed as percent susceptible isolates by CLSI method; type: functional
Klebsiella aerogenes [4] = experiment: Antimicrobial activity against Enterobacter aerogenes assessed as percent susceptible isolates by CLSI method; type: functional
Klebsiella oxytoca [5] = experiment: Antimicrobial activity against extended spectrum beta-lactamase-expressing Klebsiella oxytoca assessed as percent susceptible isolates by CLSI method; type: functional
Enterobacter cloacae [6] = experiment: Antimicrobial activity against Enterobacter cloacae assessed as percent susceptible isolates by CLSI method; type: functional
Klebsiella pneumoniae [7] = experiment: Antimicrobial activity against extended spectrum beta-lactamase-expressing Klebsiella pneumoniae assessed as percent susceptible isolates by CLSI method; type: functional
Klebsiella oxytoca [8] = experiment: Antimicrobial activity against extended spectrum beta-lactamase-deficient Klebsiella oxytoca assessed as percent susceptible isolates by CLSI method; type: functional
Proteus mirabilis [9] = experiment: Antimicrobial activity against Proteus mirabilis assessed as percent susceptible isolates by CLSI method; type: functional
Escherichia coli [10] = experiment: Antimicrobial activity against extended spectrum beta-lactamase-deficient Escherichia coli assessed as percent susceptible isolates by CLSI method; type: functional
Escherichia coli [11] = experiment: Antimicrobial activity against extended spectrum beta-lactamase-expressing Escherichia coli assessed as percent susceptible isolates by CLSI method; type: functional
Citrobacter freundii [12] = experiment: Antimicrobial activity against Citrobacter freundii assessed as percent susceptible isolates by CLSI method in presence of beta-lactamase inhibitor Sulbactam; type: functional
How it was run: (§1)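 Site laboratories identified isolates by their local methods. MICs were read from dehydrated broth microdilution panels, the same panel at all sites, following CLSI procedure. Susceptibility was categorized by CLSI interpretive criteria. QC ran daily at each site with E. coli ATCC 25922, K. pneumoniae ATCC 700603 and P. aeruginosa ATCC 27853.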

Klebsiella oxytoca [13] = experiment: Antimicrobial activity against extended spectrum beta-lactamase-expressing Klebsiella oxytoca assessed as percent susceptible isolates by CLSI method in presence of beta-lactamase inhibitor Sulbactam; type: functional
How it was run: (§2)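 ESBL status was assigned when the ceftazidime or cefotaxime MIC fell at least eightfold (three doubling dilutions) with clavulanic acid, compared with the drug alone. Isolates were identified locally at each site. MICs came from uniform dehydrated broth microdilution panels under CLSI procedure, with susceptibility by CLSI criteria. Daily QC used E. coli ATCC 25922, K. pneumoniae ATCC 700603 (ESBL-positive) and P. aeruginosa ATCC 27853.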

Klebsiella oxytoca [14] = experiment: Antimicrobial activity against extended spectrum beta-lactamase-deficient Klebsiella oxytoca assessed as percent susceptible isolates by CLSI method in presence of beta-lactamase inhibitor Sulbactam; type: functional; how it was run: as §2
Proteus mirabilis [15] = experiment: Antimicrobial activity against Proteus mirabilis assessed as percent susceptible isolates by CLSI method in presence of beta-lactamase inhibitor Sulbactam; type: functional; how it was run: as §1
Enterobacter cloacae [16] = experiment: Antimicrobial activity against Enterobacter cloacae assessed as percent susceptible isolates by CLSI method in presence of beta-lactamase inhibitor Sulbactam; type: functional; how it was run: as §1
Pseudomonas aeruginosa [17] = experiment: Antimicrobial activity against Pseudomonas aeruginosa assessed as percent susceptible isolates by CLSI method in presence of beta-lactamase inhibitor Sulbactam; type: functional, organism-based; how it was run: as §1
Escherichia coli [18] = experiment: Antimicrobial activity against extended spectrum beta-lactamase-expressing Escherichia coli assessed as percent susceptible isolates by CLSI method in presence of beta-lactamase inhibitor Sulbactam; type: functional; how it was run: as §2
Escherichia coli [19] = experiment: Antimicrobial activity against extended spectrum beta-lactamase-deficient Escherichia coli assessed as percent susceptible isolates by CLSI method in presence of beta-lactamase inhibitor Sulbactam; type: functional; how it was run: as §2
Klebsiella pneumoniae [20] = experiment: Antimicrobial activity against extended spectrum beta-lactamase-expressing Klebsiella pneumoniae assessed as percent susceptible isolates by CLSI method in presence of beta-lactamase inhibitor Sulbactam; type: functional; how it was run: as §2
Klebsiella aerogenes [21] = experiment: Antimicrobial activity against Enterobacter aerogenes assessed as percent susceptible isolates by CLSI method in presence of beta-lactamase inhibitor Sulbactam; type: functional; how it was run: as §1
Klebsiella pneumoniae [22] = experiment: Antimicrobial activity against extended spectrum beta-lactamase-deficient Klebsiella pneumoniae assessed as percent susceptible isolates by CLSI method in presence of beta-lactamase inhibitor Sulbactam; type: functional; how it was run: as §2
Proteus mirabilis [23] = experiment: Antimicrobial activity against Proteus mirabilis assessed as percent susceptible isolates by CLSI method in presence of beta-lactamase inhibitor tazobactem; type: functional; how it was run: as §1
Escherichia coli [24] = experiment: Antimicrobial activity against extended spectrum beta-lactamase-expressing Escherichia coli assessed as percent susceptible isolates by CLSI method in presence of beta-lactamase inhibitor tazobactem; type: functional; how it was run: as §2
Citrobacter freundii [25] = experiment: Antimicrobial activity against Citrobacter freundii assessed as percent susceptible isolates by CLSI method in presence of beta-lactamase inhibitor tazobactem; type: functional; how it was run: as §1
Pseudomonas aeruginosa [26] = experiment: Antimicrobial activity against Pseudomonas aeruginosa assessed as percent susceptible isolates by CLSI method in presence of beta-lactamase inhibitor tazobactem; type: functional; how it was run: as §1
Klebsiella aerogenes [27] = experiment: Antimicrobial activity against Enterobacter aerogenes assessed as percent susceptible isolates by CLSI method in presence of beta-lactamase inhibitor tazobactem; type: functional; how it was run: as §1
Klebsiella pneumoniae [28] = experiment: Antimicrobial activity against extended spectrum beta-lactamase-expressing Klebsiella pneumoniae assessed as percent susceptible isolates by CLSI method in presence of beta-lactamase inhibitor tazobactem; type: functional; how it was run: as §2
Klebsiella pneumoniae [29] = experiment: Antimicrobial activity against extended spectrum beta-lactamase-deficient Klebsiella pneumoniae assessed as percent susceptible isolates by CLSI method in presence of beta-lactamase inhibitor tazobactem; type: functional; how it was run: as §2
Klebsiella oxytoca [30] = experiment: Antimicrobial activity against extended spectrum beta-lactamase-deficient Klebsiella oxytoca assessed as percent susceptible isolates by CLSI method in presence of beta-lactamase inhibitor tazobactem; type: functional; how it was run: as §2
Escherichia coli [31] = experiment: Antimicrobial activity against extended spectrum beta-lactamase-deficient Escherichia coli assessed as percent susceptible isolates by CLSI method in presence of beta-lactamase inhibitor tazobactem; type: functional; how it was run: as §2
Enterobacter cloacae [32] = experiment: Antimicrobial activity against Enterobacter cloacae assessed as percent susceptible isolates by CLSI method in presence of beta-lactamase inhibitor tazobactem; type: functional; how it was run: as §1
Klebsiella oxytoca [33] = experiment: Antimicrobial activity against extended spectrum beta-lactamase-expressing Klebsiella oxytoca assessed as percent susceptible isolates by CLSI method in presence of beta-lactamase inhibitor tazobactem; type: functional; how it was run: as §2

| Compound | Activity (Klebsiella pneumoniae [1]) [%] | Activity (Pseudomonas aeruginosa [2]) | Activity (Citrobacter freundii [3]) [%] | Activity (Klebsiella aerogenes [4]) [%] | Activity (Klebsiella oxytoca [5]) [%] | Activity (Enterobacter cloacae [6]) [%] | Activity (Klebsiella pneumoniae [7]) [%] | Activity (Klebsiella oxytoca [8]) [%] | Activity (Proteus mirabilis [9]) [%] | Activity (Escherichia coli [10]) [%] | Activity (Escherichia coli [11]) [%] | further results |
| --- | --- | --- | --- | --- | --- | --- | --- | --- | --- | --- | --- | --- |
| C[C@@H](O)[C@H]1C(=O)N2C(C(=O)O)=C(S[C@@H]3CN[C@H](C(=O)Nc4cccc(C(=O)O)c4)C3)[C@H](C)[C@H]12 | 99 | inactive | 98 | 97 | 100 | 94 | 86 | 100 | 100 | 100 | 96 |  |
| NCC[C@H](O)C(=O)N[C@@H]1C[C@H](N)[C@@H](O[C@H]2O[C@H](CN)[C@@H](O)[C@H](O)[C@H]2O)[C@H](O)[C@H]1O[C@H]1O[C@H](CO)[C@@H](O)[C@H](N)[C@H]1O [AMIKACIN] | 99 | 85% | 84 | 83 | 86 | 92 | 73 | 100 | 92 | 98 | 87 |  |
| CC1(C)S[C@@H]2[C@H](NC(=O)[C@H](N)c3ccccc3)C(=O)N2[C@H]1C(=O)O [AMPICILLIN] |  |  |  |  |  |  |  |  |  |  |  | Activity (Citrobacter freundii [12]): 37%; Activity (Klebsiella oxytoca [13]): 5%; Activity (Klebsiella oxytoca [14]): 76%; Activity (Proteus mirabilis [15]): 72%; Activity (Enterobacter cloacae [16]): 17%; Activity (Pseudomonas aeruginosa [17]): inactive; Activity (Escherichia coli [18]): 5%; Activity (Escherichia coli [19]): 43%; Activity (Klebsiella pneumoniae [20]): 6%; Activity (Klebsiella aerogenes [21]): 31%; Activity (Klebsiella pneumoniae [22]): 76% |
| CO/N=C(\C(=O)N[C@@H]1C(=O)N2C(C(=O)O)=C(COC(C)=O)CS[C@H]12)c1csc(N)n1 [CEFOTAXIME] | 97 | 14% | 43 | 48 | 14 | 49 | 9 | 97 | 77 | 97 | 5 |  |
| CO[C@@]1(NC(=O)Cc2cccs2)C(=O)N2C(C(=O)O)=C(COC(N)=O)CS[C@@H]21 [CEFOXITIN] | 87 | inactive | 16 | 22 | 64 | 7 | 61 | 97 | 95 | 89 | 66 |  |
| CC(C)(O/N=C(\C(=O)N[C@@H]1C(=O)N2C(C(=O)[O-])=C(C[n+]3ccccc3)CS[C@H]12)c1csc(N)n1)C(=O)O [CEFTAZIDIME] | 97 | 66% | 43 | 46 | 27 | 53 | 20 | 97 | 89 | 95 | 29 |  |
| CO/N=C(\C(=O)N[C@@H]1C(=O)N2C(C(=O)O)=C(CSc3nc(=O)c(O)nn3C)CS[C@H]12)c1csc(N)n1 [CEFTRIAXONE] | 97 | 19% | 45 | 55 | 9 | 48 | 10 | 97 | 77 | 96 | 4 |  |
| C[C@@H](O)[C@H]1C(=O)N2C(C(=O)O)=C(SCCNC=N)C[C@H]12 [IMIPENEM ANHYDROUS] | 100 | 71% | 100 | 97 | 100 | 98 | 97 | 100 | 100 | 100 | 98 |  |
| C[C@H]1COc2c(N3CCN(C)CC3)c(F)cc3c(=O)c(C(=O)O)cn1c23.C[C@H]1COc2c(N3CCN(C)CC3)c(F)cc3c(=O)c(C(=O)O)cn1c23.O [LEVOFLOXACIN] | 94 | 73% | 77 | 83 | 41 | 79 | 43 | 97 | 84 | 72 | 21 |  |
| CCN1CCN(C(=O)N[C@@H](C(=O)N[C@@H]2C(=O)N3[C@@H]2SC(C)(C)[C@@H]3C(=O)O)c2ccccc2)C(=O)C1=O [PIPERACILLIN] |  |  |  |  |  |  |  |  |  |  |  | Activity (Proteus mirabilis [23]): 97%; Activity (Escherichia coli [24]): 83%; Activity (Citrobacter freundii [25]): 71%; Activity (Pseudomonas aeruginosa [26]): 81%; Activity (Klebsiella aerogenes [27]): 69%; Activity (Klebsiella pneumoniae [28]): 57%; Activity (Klebsiella pneumoniae [29]): 94%; Activity (Klebsiella oxytoca [30]): 100%; Activity (Escherichia coli [31]): 94%; Activity (Enterobacter cloacae [32]): 71%; Activity (Klebsiella oxytoca [33]): 68% |
